We go through 18 compounds from ChEMBL document CHEMBL1128459, “Characterization of potent and selective antagonists at postsynaptic 5-HT1A receptors in a series of N4-substituted arylpiperazines” (J Med Chem, 1995).

One may read the Ki as the dissociation constant of the complex between target and ligand, obtained from inhibition or displacement. A higher Ki goes with lower affinity.

Assay [1] relates to Rattus norvegicus. As to the kind of experiment: Minimum effective agonist dose administered subcutaneously. The class given is functional. The settings on record: sc, read-out: MED. The essentials:
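Male Wistar rats (200-220 g) were given the test drug alone sc in water (1.0 mL/kg), with vehicle reinjected at 30 min. Rectal temperature change from basal was measured 60 min after the first injection. MED for hypothermia was set against vehicle by ANOVA with Dunnett's test, P < 0.05.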

The nature of assay [2]: Ratio of MED (agonist) to that of MED (antagonist) values. The assay is classed as functional. The procedure, abridged: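 The MED for inducing hypothermia alone was divided by the MED for blocking 8-OH-DPAT (0.16 mg/kg sc) hypothermia. Both MEDs came from sc dosing in male Wistar rats and were tested against vehicle by ANOVA with Dunnett's test, P < 0.05.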
Assay [3] relates to Rattus norvegicus. Nature of the assay: Minimum effective antagonist dose administered subcutaneously. The assay is classed as functional. As to conditions: sc, read-out: MED. The essentials: (§1)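 Male Wistar rats (200-220 g) had rectal temperature taken, then received the test drug sc in distilled water (1.0 mL/kg). After 30 min they got 8-OH-DPAT 0.16 mg/kg sc, and temperature was remeasured 30 min later. Change from basal was scored.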

Assay [4] is filed under the species Rattus norvegicus. Nature of the assay: Maximum antagonist effect (% effect) expressed relative to 8-hydroxy-DPAT (100%). The assay is classed as functional. The procedure, abridged: (§2)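 In the rat rectal-temperature model (sc dosing, 8-OH-DPAT 0.16 mg/kg sc for antagonism), the maximal percentage of induced hypothermia (agonist) and of block of 8-OH-DPAT hypothermia (antagonist) was recorded. Each value is given with the dose at which it was reached.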

The subject of assay [5] is Rattus norvegicus. As to the kind of experiment: Compound after subcutaneous administration was evaluated for antagonist activity against hypothermia induced by 8-hydroxy -DPAT in rat. The class given is functional. The settings on record: sc, read-out: ID50 (the source's name). The procedure, abridged:
as §1

Assay [6] is filed under the species Rattus norvegicus. Nature of the assay: Maximum agonist effect (% effect) expressed relative to 8-hydroxy-DPAT (100%). The assay is classed as functional. The essentials: as §2
Assay [7] addresses 5-hydroxytryptamine receptor 1B (Rattus norvegicus, UniProt P28564). Nature of the assay: Binding affinity at 5-hydroxytryptamine 1B receptor. The procedure, abridged:
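Rat frontal cortex membranes (1/40 wt/vol) were homogenized in 50 mM Tris pH 7.7 with pargyline, 4 mM CaCl2 and 0.1% ascorbic acid, then preincubated for 30 min at 37 °C. Labelled with 2.0 nM [3H]-5-HT, with 100 nM 8-OH-DPAT and 100 nM mesulergine masking 5-HT1A/5-HT2A sites; 5-CT defined nonspecific binding.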

In assay [8] the target is T1, 5-hydroxytryptamine receptor 1A (Rattus norvegicus, UniProt P19327).
T1 sequence (P19327 whole entry): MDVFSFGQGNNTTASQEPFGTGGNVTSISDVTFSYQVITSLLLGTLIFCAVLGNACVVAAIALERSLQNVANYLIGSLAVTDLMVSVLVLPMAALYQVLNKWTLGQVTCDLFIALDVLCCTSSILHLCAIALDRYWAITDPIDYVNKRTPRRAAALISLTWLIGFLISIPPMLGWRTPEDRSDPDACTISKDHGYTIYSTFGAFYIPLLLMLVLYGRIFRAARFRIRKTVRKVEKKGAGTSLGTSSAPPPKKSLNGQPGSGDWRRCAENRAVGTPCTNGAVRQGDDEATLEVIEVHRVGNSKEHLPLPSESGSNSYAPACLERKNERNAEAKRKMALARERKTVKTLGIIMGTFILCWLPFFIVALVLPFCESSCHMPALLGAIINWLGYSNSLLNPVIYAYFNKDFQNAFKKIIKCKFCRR
Nature of the assay: Binding affinity at 5-hydroxytryptamine 1A receptor. The essentials: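 Rat hippocampal membranes (1/100 wt/vol) in 50 mM Tris pH 7.7 with 4 mM CaCl2, 0.1% ascorbic acid and pargyline. Membranes were spun at 25000g, preincubated 30 min at 37 °C and respun, then incubated with 0.4 nM [3H]-8-OH-DPAT for 30 min at 25 °C. 5-HT defined nonspecific binding, and samples were filtered on PEI-soaked GF/B. IC50 came from regression; pKi = −log[IC50/(1+[L]/Kd)].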

Assay [9] deals with D(2) dopamine receptor (Rattus norvegicus) (UniProt P61169).
D(2) dopamine receptor (Rattus norvegicus), sequence (P61169 whole entry): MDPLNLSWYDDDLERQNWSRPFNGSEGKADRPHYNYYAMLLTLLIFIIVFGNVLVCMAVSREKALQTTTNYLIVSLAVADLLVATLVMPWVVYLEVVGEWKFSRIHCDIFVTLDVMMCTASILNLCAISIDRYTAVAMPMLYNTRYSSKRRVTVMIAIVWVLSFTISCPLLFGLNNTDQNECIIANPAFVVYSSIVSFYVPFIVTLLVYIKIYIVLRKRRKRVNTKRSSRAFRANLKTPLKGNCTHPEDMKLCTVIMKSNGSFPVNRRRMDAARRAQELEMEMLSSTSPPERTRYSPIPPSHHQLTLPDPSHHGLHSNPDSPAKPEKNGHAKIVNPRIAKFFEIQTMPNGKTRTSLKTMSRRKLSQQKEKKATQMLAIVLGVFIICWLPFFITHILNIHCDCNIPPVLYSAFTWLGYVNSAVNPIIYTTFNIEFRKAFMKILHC

A value given as a limit tells only on which side of the number the result lay.

5-hydroxytryptamine receptor 1B, sequence (P28564 whole entry): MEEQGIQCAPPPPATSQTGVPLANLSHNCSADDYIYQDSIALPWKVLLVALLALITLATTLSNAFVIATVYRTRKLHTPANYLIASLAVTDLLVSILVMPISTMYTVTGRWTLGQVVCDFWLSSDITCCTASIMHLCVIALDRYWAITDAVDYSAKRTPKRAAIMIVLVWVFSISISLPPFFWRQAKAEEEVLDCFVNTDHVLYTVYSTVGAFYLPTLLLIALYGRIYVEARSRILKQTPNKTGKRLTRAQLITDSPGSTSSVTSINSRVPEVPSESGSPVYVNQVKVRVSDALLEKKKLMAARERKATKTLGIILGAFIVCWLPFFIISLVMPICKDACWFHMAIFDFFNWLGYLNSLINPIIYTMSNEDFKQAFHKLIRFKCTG

Turning to `c1cc2c(c(N3CCNCC3)c1)OCCO2` [ELTOPRAZINE], the results for the minimal effective dose in assay [1] and in [3] were 2.5 mg/kg and greater than 40 mg/kg, respectively. The Ratio in [2] was less than 0.06. The Max effect in [4] was determined as 0%; in [6] it was 100%. In assay [5], the ED50 was greater than 40 mg/kg.
With `c1ccc2c(c1)CC2CN1CCN(c2cccc3c2OCCO3)CC1` (stereo unspecified), the results for the Ki in assay [7] and in [8] were 214 nM and 1.78 nM, respectively. The minimal effective dose in [1] stood at 10 mg/kg; in assay [3], 0.63 mg/kg. Besides, the Ratio in assay [2] was determined as 15.8. In addition, the Max effect in [4] amounted to 85%; in [6] it was 100%. Moreover, the ED50 in assay [5] is 0.67 mg/kg. Moreover, the ID50 in assay [9] was greater than 40 mg/kg.
On to `c1ccc2c(c1)CC2CCN1CCN(c2cccc3c2OCCCO3)CC1` (stereo unspecified), for which the Ki is 562 nM in [7] and 1.15 nM in assay [8]. Moreover, the minimal effective dose amounted to 40 mg/kg in assay [1] and 1.25 mg/kg in [3]. Also, the Ratio in assay [2] was found to be 32. For the same compound, the Max effect in assay [4] is 72%; in assay [6] it was 31%. In addition, the ED50 in assay [5] stood at 2.68 mg/kg. In [9], the ID50 was 30 mg/kg.
In assay [9], `COc1cc2nc(N3CCN(C(=O)c4ccco4)CC3)nc(N)c2cc1OC` came in with an ID50 greater than 10 mg/kg.
With `c1ccc2c(c1)CC(CCCN1CCN(c3cccc4c3OCCO4)CC1)C2`, the Ki in assay [7] was 1860 nM; in [8] it was 1.26 nM. Moreover, the minimal effective dose is 40 mg/kg in assay [1] and 0.63 mg/kg in [3]. Moreover, the Ratio in assay [2] stood at 63.5. Besides, the results for the Max effect in [4] and in assay [6] were 70% and 40%, respectively. For the same compound, the ED50 in [5] is 0.47 mg/kg. In assay [9], this compound had an ID50 greater than 40 mg/kg.
`c1ccc2c(c1)CC(CCN1CCN(c3cccc4c3OCCO4)CC1)C2`: in [7], the affinity, expressed as Ki, was 692 nM. Moreover, the results for the minimal effective dose in assay [1] and in [3] were 10 mg/kg and 0.16 mg/kg, respectively. The Ratio in assay [2] came to 62.5. Further, the Max effect is 100% in assay [4] and 50% in assay [6]. Besides, the ED50 in assay [5] came to 0.27 mg/kg. The compound further gave an ID50 in [9] of 5.9 mg/kg.
On to `c1ccc2c(c1)CC2CN1CCN(c2cccc3c2OCCCO3)CC1` (stereo unspecified), for which the minimal effective dose in [1] is greater than 10 mg/kg; in assay [3] it was 0.63 mg/kg. In assay [2], the Ratio was greater than 15.8. Also, the Max effect was 91% in assay [4] and 76% in assay [6]. Further, the Ki in [8] is 7.94 nM. The ED50 in assay [5] is 0.32 mg/kg. In addition, the ID50 in assay [9] is greater than 40 mg/kg.
Take `Clc1cccc2c1CC2CCCN1CCN(c2cccc3c2OCCO3)CC1` (stereo unspecified): the figures for the Ki in assay [7] and in assay [8] were 1100 nM and 3.72 nM, respectively. In addition, the minimal effective dose in assay [1] is greater than 10 mg/kg; in assay [3], 0.63 mg/kg. Also, the Ratio in assay [2] was greater than 15.8. Moreover, the Max effect came to 60% in assay [4] and 15% in [6]. For the same compound, the ED50 in assay [5] amounted to 3.09 mg/kg. In addition, the ID50 in assay [9] is 40 mg/kg.
With `COc1cc2c(cc1OC)C(CCN1CCN(c3cccc4c3OCCO4)CC1)C2` (stereo unspecified), the Ki in assay [7] was 794 nM; in [8], 3.16 nM. The minimal effective dose is greater than 40 mg/kg in assay [1] and 1.25 mg/kg in assay [3]. For the same compound, the Ratio in assay [2] is greater than 32. For the same compound, the results for the Max effect in assay [4] and in [6] were 96% and 4%, respectively. The ED50 in assay [5] was determined as 1.41 mg/kg. The same compound displayed an ID50 in [9] greater than 40 mg/kg.
As to `C1=C(CCN2CCN(c3cccc4c3OCCO4)CC2)c2ccccc2CC1`, the Ki in [7] is 229 nM; in assay [8], 2 nM. The values for the minimal effective dose in assay [1] and in assay [3] were greater than 40 mg/kg and 0.63 mg/kg, respectively. Further, the Ratio in assay [2] is greater than 63.5. The Max effect turned out to be 100% in assay [4] and 14% in [6]. Moreover, the ED50 in assay [5] was found to be 0.4 mg/kg. The compound further showed an ID50 in assay [9] greater than 40 mg/kg.
In the case of `c1ccc2c(c1)CCCC2CCN1CCN(c2cccc3c2OCCO3)CC1` (stereo unspecified), the Ki was 708 nM in [7] and 2.75 nM in assay [8]. The minimal effective dose in [1] is greater than 2.5 mg/kg; in assay [3], 0.16 mg/kg. Moreover, the Ratio in assay [2] was greater than 15.6. Also, the Max effect in assay [4] is 70%; in assay [6] it was 8%. In addition, the ED50 in assay [5] was determined as 0.4 mg/kg. Moreover, the ID50 in assay [9] worked out at 40 mg/kg.
Regarding `c1ccc2c(c1)CC2CN1CCN(c2cccc3ccoc23)CC1` (stereo unspecified), the Ki in [7] is 912 nM; in [8], 7.94 nM. Moreover, the minimal effective dose in assay [1] was greater than 10 mg/kg; in [3], 2.5 mg/kg. The Ratio in assay [2] was greater than 4. In addition, the Max effect came out at 96% in assay [4] and 15% in [6]. Further, in assay [5], the ED50 was 1.12 mg/kg.
As to `C1=C(CCN2CCN(c3cccc4c3OCCO4)CC2)c2ccccc2CCC1`, the values for the Ki in assay [7] and in assay [8] were 380 nM and 3.16 nM, respectively. The minimal effective dose was greater than 40 mg/kg in [1] and 2.5 mg/kg in assay [3]. Also, in assay [2], the Ratio is greater than 16. Moreover, the Max effect in assay [4] stood at 55%; in [6] it was 33%. Also, the ED50 in assay [5] is 5.02 mg/kg. The ID50 in assay [9] stood at 40 mg/kg.
Consider `c1ccc2c(c1)CC2CCCN1CCN(c2cccc3c2OCCCO3)CC1` (stereo unspecified), for which the Ki in [7] is 617 nM; in assay [8], 0.794 nM. Also, the minimal effective dose was greater than 2.5 mg/kg in assay [1] and 0.16 mg/kg in [3]. In addition, the Ratio in [2] is greater than 15.6. Moreover, the Max effect in assay [4] is reported as 85%; in assay [6], 21%. Further, the ED50 in assay [5] was 0.27 mg/kg.
`COc1ccc2c(c1)C(CCN1CCN(c3cccc4c3OCCO4)CC1)C2` (stereo unspecified): the Ki in assay [7] is 316 nM; in assay [8], 1.26 nM. Further, the figures for the minimal effective dose in assay [1] and in assay [3] were 10 mg/kg and 0.63 mg/kg, respectively. Besides, the Ratio in assay [2] is 15.8. For the same compound, the Max effect was 95% in assay [4] and 35% in assay [6]. Also, the ED50 in assay [5] amounted to 0.48 mg/kg. The ID50 in assay [9] was greater than 40 mg/kg.
On to `c1ccc2c(c1)CCC2CCCN1CCN(c2cccc3c2OCCO3)CC1` (stereo unspecified), for which the Ki in assay [7] is 204 nM; in [8] it was 0.617 nM. Further, the results for the minimal effective dose in assay [1] and in assay [3] were 10 mg/kg and 0.16 mg/kg, respectively. The Ratio in [2] was 62.5. The Max effect in [4] stood at 81%; in assay [6] it was 100%. The ED50 in assay [5] was determined as 0.29 mg/kg. This compound displayed an ID50 in assay [9] greater than 40 mg/kg.
`C1=C(CCN2CCN(c3cccc4c3OCCO4)CC2)Cc2ccccc21`: the Ki is 933 nM in assay [7] and 0.537 nM in assay [8]. For the same compound, the minimal effective dose in assay [1] stood at 10 mg/kg; in [3], 0.31 mg/kg. The Ratio in assay [2] is 32.2. The Max effect in assay [4] was found to be 81%; in assay [6], 76%. Also, the ED50 in [5] turned out to be 0.36 mg/kg.
On to `c1ccc2c(c1)CCCCC2CCN1CCN(c2cccc3c2OCCO3)CC1` (stereo unspecified), for which the Ki in assay [7] was 776 nM; in assay [8], 6.61 nM. In addition, the minimal effective dose is greater than 10 mg/kg in assay [1] and 5 mg/kg in [3]. For the same compound, the Ratio in assay [2] is greater than 2. In addition, the Max effect in assay [4] is 96%; in assay [6] it was 9%. For the same compound, the ED50 in [5] worked out at 4.26 mg/kg. In assay [9], this compound returned an ID50 greater than 10 mg/kg.
